PGC1a acetyl inh – modulators of PGC1a acetylation. U2OS PGC1a acetylation, AlphaScreen anti-acetyl-lysine; with virally co-expressed GCN5 acetyltransferase. inhibition, % at 15.6 µM. 350,000 tested, 0.17% active;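 active means every replicate shows inhibition of at least 40%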;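 further: 0% = neutral control wells and 100% = positive control wells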
Ecoli rRNA inh – inhibitors of bacterial rRNA selective over humanized ribosomes | GFP signal change (wild-type ribosome), % (concentration not given with the values) | 350,000 tested, 1.6% active | E. coli WT GFP vs humanized-ribosome RFP mutants, fluorescence, 24 h; hits give low values; DMSO median 0, no signal -100 | AID 720706;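 active means significant combined selectivity score with lowered wild-type GFP, culture density cut under 30%, mutant RFP and density less affected; inactive means any of these conditions unmet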
S100A4 inh HTS – S100A4-myosin IIA interaction inhibition | AID 652163 | S100A4/TAMRA-MyoIIA peptide fluorescence polarization | P26447 | inhibition, % at 10.7 µM | 360,000 tested, 0.14% active;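 active means mean inhibition of at least 70% across replicates, with every replicate also reaching that level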
Target sequence (P26447 whole entry, looked up): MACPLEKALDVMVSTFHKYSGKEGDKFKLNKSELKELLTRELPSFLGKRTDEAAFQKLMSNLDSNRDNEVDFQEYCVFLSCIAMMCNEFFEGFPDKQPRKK
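Test system – S100A4 monomer (human) · Compound – single-point compound testing · Schedule – 5 min incubation before reading · Probe or stimulus – TAMRA-labelled myosin IIA heavy-chain peptide probe, 5 nM · Benchmarks – neutral control DMSO, positive control TFP · Medium – Calcium-containing HEPES buffer, pH 7.2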
SIRT5 inh – sirtuin-5 (human) deacylase inhibition; Q9NXA8; Purified SirT5, succinyl-peptide AMC, trypsin-coupled fluorescence; inhibition, % at 15 µM; 330,000 tested, 1.1% active; in the data active means inhibition above about 15%
Target sequence (Q9NXA8 whole entry, looked up): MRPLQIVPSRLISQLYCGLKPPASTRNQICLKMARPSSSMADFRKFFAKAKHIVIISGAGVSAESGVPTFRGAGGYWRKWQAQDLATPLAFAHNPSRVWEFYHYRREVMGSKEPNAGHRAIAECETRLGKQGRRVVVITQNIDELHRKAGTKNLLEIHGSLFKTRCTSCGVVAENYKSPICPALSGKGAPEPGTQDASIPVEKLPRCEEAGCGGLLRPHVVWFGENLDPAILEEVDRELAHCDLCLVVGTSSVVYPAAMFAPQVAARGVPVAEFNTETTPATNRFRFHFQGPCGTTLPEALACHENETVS
Cneo AK release – causes C. neoformans cell lysis. adenylate kinase release luminescence, 4 h; normalised: neutral wells 0, clomiphene wells 100. lysis activity, % at 15 µM. 360,000 tested, 0.2% active;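 active means mean lysis activity across replicates of at least 80%, whatever share of replicates individually reach that level; inactive means mean lysis activity below 80%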
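Schedule: static 4 h at 37 °C with compound, 1 h detection; system: C. neoformans cells; benchmarks: Clomiphene as positive control; buffer or medium: fresh YPD medium; measure: luminescence rise reflecting yeast cell lysis; measured by: luminescent adenylate kinase detection reagent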
C2C12 statin – suppressors of simvastatin-induced myotoxicity in C2C12 myotubes; ATP luminescence, 48 h; scaled: DMSO 0, geranylgeraniol control 100; 330,000 tested, 0.78% active; rescue of ATP level, % at 7.49 µM;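 active means mean ATP rescue above about 67%, or every replicate alone reaching that limit, limit read from the data, passing the limit was not always enough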;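 further: myotubes were challenged with 10 µM simvastatin during compound exposure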
* hit, by the source's call; . = no result given; + = active, no number. Only some compounds are listed: those with a hit (about 3% of all), similar ones and a draw of the others.

SMILES | PGC1a acetyl inh | Ecoli rRNA inh | S100A4 inh HTS | SIRT5 inh | Cneo AK release | C2C12 statin
CC(=O)Nc1sc(N/N=C/c2ccc(N(C)C)cc2)nc1-c1ccc(C)cc1 | -1 | -33* | -6 | -5 | -2 | .
O=S(=O)(c1cccs1)N1CCCCN2[C@@H](CO)[C@@H](c3ccc(C4=CCCC4)cc3)[C@@H]2C1 | -17 | -34* | -2 | 4 | 10 | 2
C[C@@H]1CN([C@@H](C)CO)C(=O)c2cc(NS(=O)(=O)c3ccccc3)ccc2O[C@@H](C)CCCCO[C@@H]1CN(C)S(=O)(=O)c1ccccc1 | 3 | -4 | -17 | 17* | 0 | .
O=C(CSC1=NNC(c2ccccn2)S1)Nc1ccccc1 (stereo not drawn) | 1 | -19* | 0 | -6 | 0 | .
C[C@H]1CN([C@@H](C)CO)C(=O)c2cc(-c3ccc(F)cc3)cnc2O[C@@H]1CN(C)C(=O)Nc1ccc(F)cc1 | 2 | -2 | . | . | . | 26
NC(=O)NCC#Cc1ccc2c(c1)[C@]1(C(=O)N2)[C@H](c2ccc(O)cc2)N2[C@H](c3ccccc3)[C@H](c3ccccc3)OC(=O)[C@H]2[C@@H]1C(N)=O | . | . | 55 | 4 | 4 | .
COc1ccc(-c2noc(CN(C(=O)c3ccc4c(c3)OCO4)C(C)C)n2)cc1 | -15 | -3 | 6 | 4 | -1 | 1
O=S(=O)(NCc1csc(-c2cccs2)n1)c1cccc(C(F)(F)F)c1 | -20 | -36 | -8 | . | 1 | 131*
CN(C)c1ccc(/C=C/c2ccc3ccccc3[n+]2C)cc1 | 35 | . | . | . | -4 | -70
NCCCCc1ccc2ccc3cccc4ccc1c2c34 | -6 | -19* | -1 | -4 | 1 | -6
COc1cc(SC)ccc1C(=O)N1CCN(c2ccccc2F)CC1 | . | -24* | 0 | 1 | . | .
CCc1nc(SCC(=O)Nc2cc(C)on2)c2c(C)c(C)sc2n1 | 7 | . | . | . | -1 | 130*
COc1ccc(N2CCN(C(=O)c3ccc4c(c3)CCN4S(=O)(=O)c3ccccc3)CC2)cc1 | 36 | 1 | -17 | -2 | -1 | 134*
CN(C)CCOC(=O)NCC12CC3CC(CC(C3)C1)C2 | . | 7 | 1 | 21* | 1 | -27
Fc1cccc(C2NC(=S)NC3=C2N2CCC3CC2)c1 (stereo not drawn) | -4 | 18 | -8 | 21* | -1 | 4
COc1cccc(NC(=O)CN(C)C(=O)CCCc2c[nH]c3ccccc23)c1 | -11 | -13 | 12 | -5 | -2 | 3
CCOC(=O)c1c2c(n(Cc3ccccc3)c1C)C(=O)C(=O)c1ccccc1-2 | . | -42 | 2 | -2 | . | .
COc1ccc(O)c(/C=N/NC(=O)c2c(C)nnn2-c2nonc2N)c1 | 7 | 2 | -5 | 0 | . | .
O=C1C=C(c2ccccc2)C[C@H](c2cccs2)[C@H]1n1cnc([N+](=O)[O-])c1 | 5 | . | . | . | -1 | 137*
CC1c2ccsc2CCN1C(=O)NC(=O)c1ccc(Cl)cc1 (stereo not drawn) | 13 | 15 | -1 | -4 | -7 | -4
O=C(COc1cc2oc(=O)c3c(c2cc1Cl)CCC3)NCCCn1ccnc1 | . | -17* | 3 | 1 | 9 | -8
O=C(Nc1cccnc1)c1ccccc1NS(=O)(=O)c1ccc(F)cc1 | 2 | -32* | -2 | 1 | -1 | -4
COc1ccc(-c2csc(Nc3cccc(C)n3)n2)cc1 | 2 | -2 | 5 | 1 | -4 | -12
CC(C)C#Cc1cnc2c(c1)C(=O)N([C@H](C)CO)C[C@H](C)[C@H](CN(C)C(=O)c1ccc3c(c1)OCO3)O2 | 0 | -2 | 5 | -1 | 0 | 6
Cc1cccc(NC(=O)CCCCCN2C(=O)c3ccccc3C2=O)n1 | -5 | . | . | . | 0 | 92*
SMILES | PGC1a acetyl inh | Ecoli rRNA inh | S100A4 inh HTS | SIRT5 inh | Cneo AK release | C2C12 statin
Cc1ccc(NC(=O)CN2CCOCC2)c(Br)c1 | . | 1 | -2 | -2 | 0 | 9
CCOc1c2ccc(C(=O)NCc3ccc(C)cc3)cc2nn1CC | . | -11 | 0 | -9 | 4 | 16
CCC(=O)Nc1nc(C)c(-c2csc(Nc3cccc(C(=O)O)c3)n2)s1 | 12 | . | -5 | 2 | . | .
COc1ccc(-c2cnc3c(c2)C(=O)N([C@H](C)CO)C[C@H](C)[C@H](CN(C)C(=O)NC(C)C)O3)cc1 | 6 | 1 | -14 | -5 | 2 | 0
C/C=C/c1ccc([C@@H]2[C@H](CO)N3C(=O)CN(Cc4ccc(C(=O)OC)cc4)C[C@@H]23)cc1 | 4 | -4 | 8 | -1 | . | .
COCCOC(=O)N1C(=O)[C@@]2(c3cc(C#CCCO)ccc31)[C@H](C(=O)NC[C@H](O)c1ccccc1)[C@H]1C(=O)O[C@H](c3ccccc3)[C@H](c3ccccc3)N1[C@@H]2c1ccc(O)cc1 | -4 | . | -8 | 3 | -3 | .
O=C(NCC(c1cccnc1)N1CCN(c2ccc(F)cc2)CC1)c1ccc2c(c1)OCO2 (stereo not drawn) | 1 | . | . | . | 0 | 121*
Cc1cc(C)nc(N(C#N)Cc2ccccc2Cl)n1 | 1 | 2 | -1 | -2 | -1 | 69*
Cn1c(=O)c2ccccc2n(CC(=O)NC2CCCCC2)c1=O | 7 | 4 | -5 | 4 | 1 | 8
Cc1ccccc1S(=O)(=O)NCC[C@H]1CC[C@H](NC(=O)C2CCOCC2)[C@H](CO)O1 | 15 | 0 | 4 | 1 | -2 | 8
CN1CCN(c2ccc(-c3cccc(NC(=O)COc4ccc(Cl)cc4)c3)nn2)CC1 | -11 | -30* | -5 | -2 | -7 | 6
COc1ccc(NC(=O)Cc2ccc(C)c(C)c2)cc1S(=O)(=O)N1CCCCC1 | . | -29* | 1 | 1 | . | .
C[C@@H]1CN([C@H](C)CO)C(=O)c2cccc(NC(=O)Nc3ccc4c(c3)OCO4)c2O[C@@H]1CN(C)S(=O)(=O)c1cn(C)cn1 | 3 | 3 | -17 | 16* | 1 | -34
C[C@@H]1CN([C@@H](C)CO)C(=O)c2cc(NS(=O)(=O)c3cn(C)cn3)ccc2O[C@@H](C)CCCCO[C@H]1CN(C)C | 10 | . | 0 | 1 | 98* | .
C[C@H](CO)N1C[C@H](C)[C@@H](CN(C)C(=O)Nc2ccc(C(F)(F)F)cc2)Oc2c(cccc2N(C)C)C1=O | -2 | -11 | -20 | . | 0 | -23
COc1ccc(OC)c(S(=O)(=O)NC(C)(C)C)c1 | 1 | . | . | . | 0 | 5
COc1cc(NC(=O)[C@@H]2CCCN2S(=O)(=O)c2cccc3cccnc23)cc(OC)c1OC | 0 | 0 | -2 | . | -1 | 87*
CCOc1cccc(C(=O)Nc2ccc(N3CCCC3)cc2)c1 | 6 | -19* | -2 | -1 | 2 | -1
Cc1nc(-c2ccc(NC(=O)c3ccccc3C)cc2)cs1 | 18 | -27* | 0 | 2 | -10 | -7
COc1ccc(CNC(=O)C2CCN(S(=O)(=O)c3ccc4c(c3)C(C)(C)C(=O)N4C)CC2)cc1 | 0 | 4 | -2 | . | 0 | 86*
C=CCNC(=O)COC(=O)COc1ccc(Cl)cc1C | 4 | 6 | -5 | 17* | 1 | .
